Tested on: HEK-293T
Experiment: Multiplex assay against HEK293T;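 for Population Tubulin-Different-Phenotype (%): share of the cells with healthy nuclei that show this phenotype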
Type: toxicity, cell-based
Details: human
Method in brief: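 Imaging took place on a CQ1 microscope at 37°C and 5% CO2 once compound had been added to live cells stained at seeding with Hoechst33342, BioTracker Green Microtubule Cytoskeleton Dye, MitoTracker Red and Annexin V Alexa Fluor 680. CellPathfinder machine-learning gating classed cells as Hoechst high-intensity objects or normal cells, classed normal cells as having healthy, pyknosed or fragmented nuclei, and classed pyknosed cells as mitotic or apoptotic. Tubulin, mitochondrial-mass and membrane-permeability phenotypes are per cents of the healthy-nucleus cells.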

[1] = 12 h, 1 µM, compound concentration 1 uM, replicate 1
[2] = 12 h, 1 µM, compound concentration 1 uM, replicate 2
[3] = 12 h, 10 µM, compound concentration 10 uM, replicate 1
[4] = 12 h, 10 µM, compound concentration 10 uM, replicate 2
[5] = 24 h, 1 µM, compound concentration 1 uM, replicate 1
[6] = 24 h, 1 µM, compound concentration 1 uM, replicate 2
[7] = 24 h, 10 µM, compound concentration 10 uM, replicate 1
[8] = 24 h, 10 µM, compound concentration 10 uM, replicate 2
[9] = 48 h, 1 µM, compound concentration 1 uM, replicate 1
[10] = 48 h, 1 µM, compound concentration 1 uM, replicate 2
[11] = 48 h, 10 µM, compound concentration 10 uM, replicate 1
[12] = 48 h, 10 µM, compound concentration 10 uM, replicate 2

COC(=O)C1=C(C)NC(C)=C(C(=O)OCCCN2CCC(c3ccccc3)(c3ccccc3)CC2)[C@H]1c1cccc([N+](=O)[O-])c1 [NIGULDIPINE]
Population Apoptotic (%) [1]: 86%
Population Fragmented Nuclei (%) [1]: 7%
Population Healthy Nuclei (%) [1]: 34%
Population Hoechst High Intensity Objects (%) [1]: 9%
Population Membrane Permeable-Phenotype (%) [1]: 2%
Population Mitochondria Different-Phenotype (%) [1]: 98%
Population Mitotic Cells (%) [1]: 13%
Population Normal (%) [1]: 90%
Population Pyknosed Nuclei (%) [1]: 58%
Population Tubulin-Different-Phenotype (%) [1]: 97%
Total Cell Count [1]: 272
Population Apoptotic (%) [2]: 91%
Population Fragmented Nuclei (%) [2]: 5%
Population Healthy Nuclei (%) [2]: 32%
Population Hoechst High Intensity Objects (%) [2]: 5%
Population Membrane Permeable-Phenotype (%) [2]: 1%
Population Mitochondria Different-Phenotype (%) [2]: 100%
Population Mitotic Cells (%) [2]: 8%
Population Normal (%) [2]: 94%
Population Pyknosed Nuclei (%) [2]: 62%
Population Tubulin-Different-Phenotype (%) [2]: 98%
Total Cell Count [2]: 177
Population Apoptotic (%) [3]: 81%
Population Fragmented Nuclei (%) [3]: 18%
Population Healthy Nuclei (%) [3]: 2%
Population Hoechst High Intensity Objects (%) [3]: 15%
Population Membrane Permeable-Phenotype (%) [3]: 0%
Population Mitochondria Different-Phenotype (%) [3]: 66%
Population Mitotic Cells (%) [3]: 18%
Population Normal (%) [3]: 84%
Population Pyknosed Nuclei (%) [3]: 79%
Population Tubulin-Different-Phenotype (%) [3]: 66%
Total Cell Count [3]: 266
Population Apoptotic (%) [4]: 63%
Population Fragmented Nuclei (%) [4]: 6%
Population Healthy Nuclei (%) [4]: 1%
Population Hoechst High Intensity Objects (%) [4]: 7%
Population Membrane Permeable-Phenotype (%) [4]: 66%
Population Mitochondria Different-Phenotype (%) [4]: 0%
Population Mitotic Cells (%) [4]: 36%
Population Normal (%) [4]: 92%
Population Pyknosed Nuclei (%) [4]: 91%
Population Tubulin-Different-Phenotype (%) [4]: 33%
Total Cell Count [4]: 202
Population Apoptotic (%) [5]: 86%
Population Fragmented Nuclei (%) [5]: 7%
Population Healthy Nuclei (%) [5]: 41%
Population Hoechst High Intensity Objects (%) [5]: 11%
Population Membrane Permeable-Phenotype (%) [5]: 0%
Population Mitochondria Different-Phenotype (%) [5]: 99%
Population Mitotic Cells (%) [5]: 13%
Population Normal (%) [5]: 88%
Population Pyknosed Nuclei (%) [5]: 50%
Population Tubulin-Different-Phenotype (%) [5]: 97%
Total Cell Count [5]: 293
Population Apoptotic (%) [6]: 95%
Population Fragmented Nuclei (%) [6]: 6%
Population Healthy Nuclei (%) [6]: 44%
Population Hoechst High Intensity Objects (%) [6]: 3%
Population Membrane Permeable-Phenotype (%) [6]: 1%
Population Mitochondria Different-Phenotype (%) [6]: 100%
Population Mitotic Cells (%) [6]: 4%
Population Normal (%) [6]: 96%
Population Pyknosed Nuclei (%) [6]: 49%
Population Tubulin-Different-Phenotype (%) [6]: 98%
Total Cell Count [6]: 181
Population Apoptotic (%) [7]: 88%
Population Fragmented Nuclei (%) [7]: 20%
Population Healthy Nuclei (%) [7]: 3%
Population Hoechst High Intensity Objects (%) [7]: 12%
Population Membrane Permeable-Phenotype (%) [7]: 11%
Population Mitochondria Different-Phenotype (%) [7]: 66%
Population Mitotic Cells (%) [7]: 11%
Population Normal (%) [7]: 87%
Population Pyknosed Nuclei (%) [7]: 75%
Population Tubulin-Different-Phenotype (%) [7]: 77%
Total Cell Count [7]: 263
Population Apoptotic (%) [8]: 79%
Population Fragmented Nuclei (%) [8]: 4%
Population Healthy Nuclei (%) [8]: 1%
Population Hoechst High Intensity Objects (%) [8]: 6%
Population Membrane Permeable-Phenotype (%) [8]: 50%
Population Mitochondria Different-Phenotype (%) [8]: 0%
Population Mitotic Cells (%) [8]: 20%
Population Normal (%) [8]: 93%
Population Pyknosed Nuclei (%) [8]: 94%
Population Tubulin-Different-Phenotype (%) [8]: 0%
Total Cell Count [8]: 202
Population Apoptotic (%) [9]: 85%
Population Fragmented Nuclei (%) [9]: 9%
Population Healthy Nuclei (%) [9]: 56%
Population Hoechst High Intensity Objects (%) [9]: 9%
Population Membrane Permeable-Phenotype (%) [9]: 0%
Population Mitochondria Different-Phenotype (%) [9]: 99%
Population Mitotic Cells (%) [9]: 14%
Population Normal (%) [9]: 91%
Population Pyknosed Nuclei (%) [9]: 34%
Population Tubulin-Different-Phenotype (%) [9]: 96%
Total Cell Count [9]: 300
Population Apoptotic (%) [10]: 97%
Population Fragmented Nuclei (%) [10]: 6%
Population Healthy Nuclei (%) [10]: 55%
Population Hoechst High Intensity Objects (%) [10]: 8%
Population Mitochondria Different-Phenotype (%) [10]: 98%
Population Mitotic Cells (%) [10]: 2%
Population Pyknosed Nuclei (%) [10]: 37%
Population Tubulin-Different-Phenotype (%) [10]: 99%
Total Cell Count [10]: 203
Population Fragmented Nuclei (%) [11]: 24%
Population Healthy Nuclei (%) [11]: 3%
Population Hoechst High Intensity Objects (%) [11]: 14%
Population Membrane Permeable-Phenotype (%) [11]: 22%
Population Mitochondria Different-Phenotype (%) [11]: 66%
Population Normal (%) [11]: 85%
Population Pyknosed Nuclei (%) [11]: 72%
Population Tubulin-Different-Phenotype (%) [11]: 55%
Total Cell Count [11]: 283
Population Apoptotic (%) [12]: 93%
Population Fragmented Nuclei (%) [12]: 11%
Population Healthy Nuclei (%) [12]: 6%
Population Hoechst High Intensity Objects (%) [12]: 5%
Population Membrane Permeable-Phenotype (%) [12]: 41%
Population Mitochondria Different-Phenotype (%) [12]: 75%
Population Mitotic Cells (%) [12]: 6%
Population Normal (%) [12]: 94%
Population Pyknosed Nuclei (%) [12]: 82%
Population Tubulin-Different-Phenotype (%) [12]: 66%
Total Cell Count [12]: 201

From ChEMBL document CHEMBL4689842, “EUbOPEN Chemogenomics Library wave 1” (2021)
